# Assays:
# [1] = Binding affinity to amyloid beta fibrils
# Method in brief: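 Competitive binding to Aβ1–40 aggregates, with [125I]TZDM as the radiolabeled reference ligand displaced by unlabeled test compound. Run in triplicate and reported as mean ± SD.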
# [2] = Displacement of [125I]TZDM from amyloid beta (1 to 40) aggregates after 2 hrs by gamma counting
# Method in brief: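 Competition binding against [125I]TZDM as radiolabeled standard, using Aβ1–40 aggregates; run in triplicate, results as mean ± SD.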
Ki [1] [µM],Ki [2] [µM],SMILES
0.0057,–,COc1ccc2cc([C@H](C)C(=O)O)ccc2c1 [NAPROXEN]
–,0.0608,COc1ccc(/C=C/C(=O)n2ccc3cc(OC)ccc32)cc1
–,0.0216,O=C(/C=C/c1ccccc1)n1ccc2cc(O)ccc21
–,0.0273,COc1ccc(/C=C/C(=O)n2ccc3ccccc32)cc1
–,0.0181,COc1ccc(/C=C/C(=O)n2ccc3cc(Cl)ccc32)cc1

# Source: ChEMBL document CHEMBL1828568, “Novel imaging agents for β-amyloid plaque based on the N-benzoylindole core” (Bioorg Med Chem Lett, 2011)
